Test results published in ChEMBL document CHEMBL1944562, “Design, synthesis of some new (2-aminothiazol-4-yl)methylester derivatives as possible antimicrobial and antitubercular agents” (2012).
Values after ≈ are worked out from the molar mass of the structure shown.

Legend:
Format in all cases: functional
[1] = tested on: Mycolicibacterium smegmatis; test: Antitubercular activity against Mycobacterium smegmatis ATCC 19420 after 7 days by resazurin assay; conditions: ATCC 19420, 168 h
Method in brief: (§1)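 Middlebrook 7H9 broth with 10% OADC, culture adjusted to McFarland 2. 50 µL culture added to 150 µL fresh medium. Stocks at 2 mg/mL in DMF, tested first at 1, 10 and 100 µg/mL, then at 0.3125-5 µg/mL. DMF controls. After 7 days at 37 °C, 0.01% resazurin added. Blue-to-pink change read for MIC.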

[2] = tested on: Mycolicibacterium fortuitum; test: Antitubercular activity against Mycobacterium fortuitum ATCC 19542 after 7 days by resazurin assay; conditions: ATCC 19542, 168 h; method in brief: as §1
[3] = tested on: Mycobacterium tuberculosis; test: Antitubercular activity against Mycobacterium tuberculosis H37Rv assessed as growth inhibition after 7 days by resazurin assay
Method in brief: (§2)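 M. tuberculosis H37Rv ATCC 27294 grown in Middlebrook 7H9 broth with 10% OADC and adjusted to McFarland 2. Culture was diluted 1:4 into fresh medium. Compounds came from 2 mg/mL DMF stocks, screened first at 1, 10 and 100, then at 0.3125–5. DMF-only controls were included. After 7 days at 37 °C, 0.01% resazurin was added; a blue-to-pink change marked growth, and the MIC was read.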

Escherichia coli [4] = test: Antibacterial activity against Escherichia coli ATCC 25922 after 16 to 18 hrs by […]
Staphylococcus aureus [5] = test: Antibacterial activity against Staphylococcus aureus ATCC 25923 after 16 to 18 hrs by serial plate dilution method
Pseudomonas aeruginosa [6] = test: Antibacterial activity against Pseudomonas aeruginosa ATCC 27853 after 16 to 18 hrs by […]
Klebsiella pneumoniae [7] = test: Antibacterial activity against Klebsiella pneumoniae after 16 to 18 hrs by […]
Bacillus subtilis [8] = test: Antibacterial activity against Bacillus subtilis after 16 to 18 hrs by […]
Escherichia coli [9] = test: Antibacterial activity against Escherichia coli ATCC 25922 at MIC after 3 to 4 days
Method in brief: (§3)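 Agar well diffusion on seeded agar plates, 20 mL agar per dish, dried 1 h at 37 °C. Wells punched and loaded with test compound in DMSO at its MIC. DMSO-only control. Plates run in triplicate and kept 3-4 days at 37 °C. Inhibition zone diameter measured.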

Staphylococcus aureus [10] = test: Antibacterial activity against Staphylococcus aureus ATCC 25923 at […] after 3 to 4 days; method in brief: as §3
Pseudomonas aeruginosa [11] = test: Antibacterial activity against Pseudomonas aeruginosa ATCC 27853 at MIC after 3 to 4 days; method in brief: as §3
Klebsiella pneumoniae [12] = test: Antibacterial activity against Klebsiella pneumoniae at MIC after 3 to 4 days; method in brief: as §3
Bacillus subtilis [13] = test: Antibacterial activity against Bacillus subtilis at MIC after 3 to 4 days; method in brief: as §3
Aspergillus flavus [14] = test: Antifungal activity against Aspergillus flavus NCIM N0.524 after 3 to 4 days by serial plate dilution method
Aspergillus fumigatus [15] = test: Antifungal activity against Aspergillus fumigatus NCIM N0.902 after 3 to 4 days by serial plate dilution method
Talaromyces marneffei [16] = test: Antifungal activity against Penicillium marneffei after 3 to 4 days by serial plate dilution method
[17] = tested on: Trichophyton mentagrophytes; test: Antifungal activity against Trichophyton mentagrophytes after 3 to 4 days by serial plate dilution method
Candida albicans [18] = test: Antifungal activity against Candida albicans after 3 to 4 days by serial plate dilution method
Aspergillus flavus [19] = test: Antifungal activity against Aspergillus flavus NCIM N0.524 at MIC after 3 to 4 days
Method in brief: (§4)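 Fungal suspension made by transferring a loopful of culture to 3 mL saline and seeding agar plates, 20 mL agar per dish, dried 1 h at 37 °C. Punched wells loaded with test compound in DMSO at its MIC. DMSO-only control. Triplicate plates held 3-4 days at 37 °C. Inhibition zone diameter measured.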

Aspergillus fumigatus [20] = test: Antifungal activity against Aspergillus fumigatus NCIM N0.902 at MIC after 3 to 4 days; method in brief: as §4
Talaromyces marneffei [21] = test: Antifungal activity against Penicillium marneffei at MIC after 3 to 4 days; method in brief: as §4
[22] = tested on: Trichophyton mentagrophytes; test: Antifungal activity against Trichophyton mentagrophytes at MIC after 3 to 4 days; method in brief: as §4
Candida albicans [23] = test: Antifungal activity against Candida albicans at MIC after 3 to 4 days; method in brief: as §4
[24] = tested on: Mycobacterium tuberculosis; test: Antitubercular activity against Mycobacterium tuberculosis H37Rv after 7 days by resazurin assay; conditions: 168 h; method in brief: as §2

Row | SMILES | MIC [1] | MIC [2] | growth inhibition (GI) [3] | MIC (Escherichia coli [4]) | MIC (Staphylococcus aureus [5]) | MIC (Pseudomonas aeruginosa [6]) | MIC (Klebsiella pneumoniae [7]) | MIC (Bacillus subtilis [8]) | diameter of the inhibition zone (DIZ) (Escherichia coli [9]) | diameter of the inhibition zone (DIZ) (Staphylococcus aureus [10]) | diameter of the inhibition zone (DIZ) (Pseudomonas aeruginosa [11]) | diameter of the inhibition zone (DIZ) (Klebsiella pneumoniae [12]) | diameter of the inhibition zone (DIZ) (Bacillus subtilis [13]) | MIC (Aspergillus flavus [14]) | MIC (Aspergillus fumigatus [15]) | MIC (Talaromyces marneffei [16]) | MIC [17] | MIC (Candida albicans [18]) | diameter of the inhibition zone (DIZ) (Aspergillus flavus [19]) | diameter of the inhibition zone (DIZ) (Aspergillus fumigatus [20]) | further results
1 | N#Cc1ccc(C(=O)OCc2csc(N)n2)cn1 | > 100 µg/mL | > 100 µg/mL | 0% | 6.25 µg/mL (≈ 24 µM) | 6.25 µg/mL (≈ 24 µM) | 6.25 µg/mL (≈ 24 µM) | 6.25 µg/mL (≈ 24 µM) | 6.25 µg/mL (≈ 24 µM) | 16 mm | 16 mm | 16 mm | 16 mm | 16 mm | 25 µg/mL (≈ 96.1 µM) | 6.25 µg/mL (≈ 24 µM) | 25 µg/mL (≈ 96.1 µM) | 6.25 µg/mL (≈ 24 µM) | 25 µg/mL (≈ 96.1 µM) | <10 mm | 16 mm | diameter of the inhibition zone (DIZ) (Talaromyces marneffei [21]): <10 mm; diameter of the inhibition zone (DIZ) [22]: 16 mm; diameter of the inhibition zone (DIZ) (Candida albicans [23]): <10 mm; MIC [24]: > 100 µg/mL
2 | Nc1nc(COC(=O)c2c(F)cccc2Cl)cs1 | 10 µg/mL (≈ 34.9 µM) | 10 µg/mL (≈ 34.9 µM) | 95% | 25 µg/mL (≈ 87.2 µM) | 6.25 µg/mL (≈ 21.8 µM) | 12.5 µg/mL (≈ 43.6 µM) | 12.5 µg/mL (≈ 43.6 µM) | 6.25 µg/mL (≈ 21.8 µM) | <10 mm | 16 mm | 11 mm | 11 mm | 16 mm | 25 µg/mL (≈ 87.2 µM) | 25 µg/mL (≈ 87.2 µM) | 25 µg/mL (≈ 87.2 µM) | 25 µg/mL (≈ 87.2 µM) | 12.5 µg/mL (≈ 43.6 µM) | <10 mm | <10 mm | diameter of the inhibition zone (DIZ) (Talaromyces marneffei [21]): <10 mm; diameter of the inhibition zone (DIZ) [22]: <10 mm; diameter of the inhibition zone (DIZ) (Candida albicans [23]): 11 mm; MIC [24]: 0.625 µg/mL (≈ 2.18 µM)
3 | Nc1nc(COC(=O)c2c(F)cc(F)cc2F)cs1 | 10 µg/mL (≈ 34.7 µM) | > 100 µg/mL | <90% | 6.25 µg/mL (≈ 21.7 µM) | 25 µg/mL (≈ 86.7 µM) | 6.25 µg/mL (≈ 21.7 µM) | 25 µg/mL (≈ 86.7 µM) | 25 µg/mL (≈ 86.7 µM) | 16 mm | <10 mm | 16 mm | <10 mm | <10 mm | 6.25 µg/mL (≈ 21.7 µM) | 6.25 µg/mL (≈ 21.7 µM) | 6.25 µg/mL (≈ 21.7 µM) | 6.25 µg/mL (≈ 21.7 µM) | 6.25 µg/mL (≈ 21.7 µM) | 16 mm | 16 mm | diameter of the inhibition zone (DIZ) (Talaromyces marneffei [21]): 16 mm; diameter of the inhibition zone (DIZ) [22]: 16 mm; diameter of the inhibition zone (DIZ) (Candida albicans [23]): 16 mm; MIC [24]: 5 µg/mL (≈ 17.3 µM)
4 | Nc1nc(COC(=O)c2ccco2)cs1 | > 100 µg/mL | > 100 µg/mL | 0% | 6.25 µg/mL (≈ 27.9 µM) | 6.25 µg/mL (≈ 27.9 µM) | 6.25 µg/mL (≈ 27.9 µM) | 6.25 µg/mL (≈ 27.9 µM) | 6.25 µg/mL (≈ 27.9 µM) | 16 mm | 16 mm | 16 mm | 16 mm | 16 mm | 6.25 µg/mL (≈ 27.9 µM) | 25 µg/mL (≈ 111 µM) | 6.25 µg/mL (≈ 27.9 µM) | 25 µg/mL (≈ 111 µM) | 6.25 µg/mL (≈ 27.9 µM) | 16 mm | <10 mm | diameter of the inhibition zone (DIZ) (Talaromyces marneffei [21]): 16 mm; diameter of the inhibition zone (DIZ) [22]: <10 mm; diameter of the inhibition zone (DIZ) (Candida albicans [23]): 16 mm; MIC [24]: > 100 µg/mL
